Assay results: ChEMBL document CHEMBL1806449, “A class of Trp-Trp-AA-OBzl: Synthesis, in vitro anti-proliferation/in vivo anti-tumor evaluation, intercalation-mechanism investigation and 3D QSAR analysis” (Eur J Med Chem, 2011)
Activity calls are given as the source filed them. The calls are words filed in the database; no cut-off is given here. Peptide text beside a SMILES is read from it. * marks the point of attachment. OBn = c1ccc(CO*)cc1

Experiments:
HepG2 = experiment: Antiproliferative activity against human HepG2 cells after 48 hrs by MTT assay; assay type: functional, cell-based; conditions: HepG2, 48 h
[1] = Acute toxicity in ip dosed ICR mouse assessed as lethal dose; assay type: organism-based; conditions: in vivo
Procedure, shortened: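 Male ICR mice, 24 weeks old, got a single i.p. injection of 500 mg/kg in 0.2 ml NS (normal saline). They were watched for 7 days for neurotoxic behaviour (tremor, twitch, jumping, tetanus, supination) and for death.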

Mus musculus [2] = experiment: Acute toxicity in ICR mouse assessed as jumping at 500 mg/kg, ip administered qd for 7 days; assay type: organism-based; design: dose 500 mg/kg, route intraperitoneal; conditions: in vivo, 168 h
H22 = experiment: Antiproliferative activity against mouse H22 cells after 48 hrs by MTT assay; assay type: functional, cell-based; conditions: H22, 48 h
Mus musculus [3] = experiment: Toxicity in ICR mouse xenografted with mouse S180 cells assessed as effect on kidney weight at 8.9 umol/kg; assay type: organism-based, CCRF S-180; conditions: in vivo
Procedure, shortened: (§1)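 S180-bearing male ICR mice (10–12 weeks; 1×10^7 cells s.c. right oxter; 12 per group), daily i.p. 8.9 µmol/kg for seven days starting 24 h after implantation; NS, cytarabine and doxorubicin controls; liver, brain, kidney weights, spleen index and body-weight gain recorded.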

Mus musculus [4] = experiment: Toxicity in ICR mouse xenografted with mouse S180 cells assessed as increase in body weight at 8.9 umol/kg; assay type: organism-based, CCRF S-180; conditions: in vivo; procedure, shortened: as §1
CCRF S-180 [5] = experiment: Antitumor activity against mouse S180 cells xenografted in ICR mouse assessed as tumor growth inhibition at 8.9 umol/kg, ip administered 1 day after tumor inoculation qd for 7 days; assay type: functional; conditions: CCRF S-180, ip, read-out: GI
Procedure, shortened: (§2)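 Male ICR mice 10–12 weeks; S180 from ascites serially transplanted weekly; 1×10^7 viable cells in 0.2 ml NS implanted s.c. at right oxter; 24 h later randomized (10 per group); daily i.p. 8.9, 0.89 or 0.089 µmol/kg/day in 0.2 ml NS, 7 days; NS and cytarabine controls; sacrificed 24 h after last dose; inhibition % = [1−(Tw/Cw)]×100.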

K562 = experiment: Antiproliferative activity against human K562 cells after 48 hrs by MTT assay; assay type: functional, cell-based; conditions: K562, 48 h
Mus musculus [6] = experiment: Acute toxicity in ICR mouse assessed as apparent changes in any organ at 500 mg/kg, ip administered qd for 7 days; assay type: organism-based; design: dose 500 mg/kg, route intraperitoneal; conditions: in vivo, 168 h
B16 = experiment: Antiproliferative activity against mouse B16 cells after 48 hrs by MTT assay; assay type: functional, cell-based; conditions: B16, 48 h
Mus musculus [7] = experiment: Acute toxicity in ICR mouse assessed as tremors at 500 mg/kg, ip administered qd for 7 days; assay type: organism-based; design: dose 500 mg/kg, route intraperitoneal; conditions: in vivo, 168 h
Mus musculus [8] = experiment: Acute toxicity in ICR mouse assessed as twitch at 500 mg/kg, ip administered qd for 7 days; assay type: organism-based; design: dose 500 mg/kg, route intraperitoneal; conditions: in vivo, 168 h
Mus musculus [9] = experiment: Acute toxicity in ICR mouse assessed as supination at 500 mg/kg, ip administered qd for 7 days; assay type: organism-based; design: dose 500 mg/kg, route intraperitoneal; conditions: in vivo, 168 h
Mus musculus [10] = experiment: Acute toxicity in ICR mouse assessed as tetanus at 500 mg/kg, ip administered qd for 7 days; assay type: organism-based; design: dose 500 mg/kg, route intraperitoneal; conditions: in vivo, 168 h
CCRF S-180 [11] = experiment: Antiproliferative activity against mouse S180 cells after 48 hrs by MTT assay; assay type: functional, cell-based; conditions: CCRF S-180, 48 h
Mus musculus [12] = experiment: Toxicity in ICR mouse xenografted with mouse S180 cells assessed as increase in spleen index at 8.9 umol/kg; assay type: organism-based, CCRF S-180; conditions: in vivo; procedure, shortened: as §1
Mus musculus [13] = experiment: Toxicity in ICR mouse xenografted with mouse S180 cells assessed as effect on brain weight at 8.9 umol/kg; assay type: organism-based, CCRF S-180; conditions: in vivo; procedure, shortened: as §1
Mus musculus [14] = experiment: Acute toxicity in ICR mouse assessed as mortality at 500 mg/kg, ip administered qd for 7 days; assay type: organism-based; design: dose 500 mg/kg, route intraperitoneal; conditions: in vivo, 168 h
Mus musculus [15] = experiment: Toxicity in ICR mouse xenografted with mouse S180 cells assessed as effect on liver weight at 8.9 umol/kg; assay type: organism-based, CCRF S-180; conditions: in vivo; procedure, shortened: as §1
CCRF S-180 [16] = experiment: Antitumor activity against mouse S180 cells xenografted in ICR mouse assessed as tumor growth inhibition at 0.89 umol/kg, ip administered 1 day after tumor inoculation qd for 7 days; assay type: functional; conditions: CCRF S-180, ip, read-out: GI; procedure, shortened: as §2
CCRF S-180 [17] = experiment: Antitumor activity against mouse S180 cells xenografted in ICR mouse assessed as tumor growth inhibition at 0.089 umol/kg, ip qd administered 1 day after tumor inoculation for 7 days; assay type: functional; conditions: CCRF S-180, ip, read-out: GI; procedure, shortened: as §2
Nucleic Acid [18] = experiment: Binding affinity to calf thymus DNA assessed as increase in DNA viscosity at compound to DNA ratio of 0.36; assay type: nucleic-acid assay; conditions: Bos taurus
Procedure, shortened: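 Relative viscosity of CT DNA solutions measured at compound/CT DNA ratios 0–0.36.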

Nucleic Acid [19] = experiment: Binding affinity to double strand calf thymus DNA assessed as melting temperature; assay type: nucleic-acid assay; conditions: Bos taurus
Procedure, shortened: (§3)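 CT DNA in PBS pH 7.4, alone or with compound; temperature raised 1 °C/min with absorbance at 279 nm; Tm taken as temperature giving 50% absorbance increase.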

Nucleic Acid [20] = experiment: Binding affinity to double stranded calf thymus DNA assessed as change in melting temperature per minute; assay type: nucleic-acid assay; conditions: Bos taurus; procedure, shortened: as §3
Mus musculus [21] = experiment: Toxicity in ICR mouse xenografted with mouse S180 cells assessed as increase in spleen index at 2 umol/kg; assay type: organism-based, CCRF S-180; conditions: in vivo
Mus musculus [22] = experiment: Toxicity in ICR mouse xenografted with mouse S180 cells assessed as increase in body weight at 2 umol/kg; assay type: organism-based, CCRF S-180; conditions: in vivo
Mus musculus [23] = experiment: Toxicity in ICR mouse xenografted with mouse S180 cells assessed as effect on liver weight at 2 umol/kg; assay type: organism-based, CCRF S-180; conditions: in vivo
Mus musculus [24] = experiment: Toxicity in ICR mouse xenografted with mouse S180 cells assessed as effect on kidney weight at 2 umol/kg; assay type: organism-based, CCRF S-180; conditions: in vivo
Mus musculus [25] = experiment: Toxicity in ICR mouse xenografted with mouse S180 cells assessed as effect on brain weight at 2 umol/kg; assay type: organism-based, CCRF S-180; conditions: in vivo

| SMILES | IC50 (HepG2) | LD50 [1] | Activity (Mus musculus [2]) | IC50 (H22) | Activity (Mus musculus [3]) | Activity (Mus musculus [4]) | inhibition in vivo at 8.9 µmol/kg (CCRF S-180 [5]) | IC50 (K562) | Activity (Mus musculus [6]) | IC50 (B16) | Activity (Mus musculus [7]) | Activity (Mus musculus [8]) | Activity (Mus musculus [9]) | Activity (Mus musculus [10]) | IC50 (CCRF S-180 [11]) | Activity (Mus musculus [12]) | Activity (Mus musculus [13]) | Activity (Mus musculus [14]) | Activity (Mus musculus [15]) | also measured |
| --- | --- | --- | --- | --- | --- | --- | --- | --- | --- | --- | --- | --- | --- | --- | --- | --- | --- | --- | --- | --- |
| N[C@@H](Cc1c[nH]c2ccccc12)C(=O)N[C@@H](Cc1c[nH]c2ccccc12)C(=O)N1CCC[C@H]1C(=O)OCc1ccccc1 (H-Trp-Trp-Pro-OBn) | 14.7 µM | > 500 mg/kg | Non-toxic | 15.5 µM | 0.15 g | 10.24 g | 58% | 12.9 µM | Non-toxic | 17.2 µM | Non-toxic | Non-toxic | Non-toxic | Non-toxic | 12.5 µM | 8.01 | 0.27 g | Non-toxic | 1.81 g |  |
| N[C@@H](Cc1c[nH]c2ccccc12)C(=O)N[C@@H](Cc1c[nH]c2ccccc12)C(=O)N[C@@H](CO)C(=O)OCc1ccccc1 (H-Trp-Trp-Ser-OBn) | 46.6 µM | > 500 mg/kg | Non-toxic | 46.3 µM | 0.16 g | 9.95 g | 18.1% | 41.6 µM | Non-toxic | 54.3 µM | Non-toxic | Non-toxic | Non-toxic | Non-toxic | 41.2 µM | 7.59 | 0.28 g | Non-toxic | 1.73 g |  |
| C[C@@H](O)[C@H](NC(=O)[C@H](Cc1c[nH]c2ccccc12)NC(=O)[C@@H](N)Cc1c[nH]c2ccccc12)C(=O)OCc1ccccc1 (H-Trp-Trp-Thr-OBn) | 13.7 µM | > 500 mg/kg | Non-toxic | 14 µM | 0.15 g | 9.99 g | 61.2% | 12 µM | Non-toxic | 16 µM | Non-toxic | Non-toxic | Non-toxic | Non-toxic | 11.8 µM | 8.21 | 0.3 g | Non-toxic | 1.81 g |  |
| N[C@@H](Cc1c[nH]c2ccccc12)C(=O)N[C@@H](Cc1c[nH]c2ccccc12)C(=O)N[C@@H](Cc1ccc(O)cc1)C(=O)OCc1ccccc1 (H-Trp-Trp-Tyr-OBn) | 43.2 µM | > 500 mg/kg | Non-toxic | 39.6 µM | 0.16 g | 9.76 g | 20.2% | 45.7 µM | Non-toxic | 36 µM | Non-toxic | Non-toxic | Non-toxic | Non-toxic | 36 µM | 7.5 | 0.27 g | Non-toxic | 1.78 g |  |
| CC(C)[C@H](NC(=O)[C@H](Cc1c[nH]c2ccccc12)NC(=O)[C@@H](N)Cc1c[nH]c2ccccc12)C(=O)OCc1ccccc1 (H-Trp-Trp-Val-OBn) | 9.49 µM | > 500 mg/kg | Non-toxic | 9.97 µM | 0.15 g | 9.97 g | 79.5% | 8.27 µM | Non-toxic | 11.2 µM | Non-toxic | Non-toxic | Non-toxic | Non-toxic | 8.14 µM | 7.97 | 0.27 g | Non-toxic | 1.89 g | inhibition in vivo at 0.89 µmol/kg (CCRF S-180 [16]): 70.2%; inhibition in vivo at 0.089 µmol/kg (CCRF S-180 [17]): 41.7%; Activity (Nucleic Acid [18]): Active; Tm (Nucleic Acid [19]): 22 °C; ΔTm (Nucleic Acid [20]): 1 °C |
| Nc1ccn([C@@H]2O[C@H](CO)[C@@H](O)[C@@H]2O)c(=O)n1 [CYTARABINE] | 26.2 µM |  |  | 26 µM |  |  | 31.9% | 24.3 µM |  | 30.6 µM |  |  |  |  | 25.4 µM |  |  |  |  | inhibition in vivo at 0.89 µmol/kg (CCRF S-180 [16]): 20.6%; Activity (Mus musculus [21]): 7.5; Activity (Mus musculus [22]): 7.12 g; inhibition in vivo at 0.089 µmol/kg (CCRF S-180 [17]): 7.86%; Activity (Mus musculus [23]): 1.62 g; Activity (Mus musculus [24]): 0.16 g; Activity (Mus musculus [25]): 0.29 g |
| COc1cccc2c1C(=O)c1c(O)c3c(c(O)c1C2=O)C[C@@](O)(C(=O)CO)C[C@@H]3O[C@H]1C[C@H](N)[C@H](O)[C@H](C)O1 [DOXORUBICIN] | 17.5 µM |  |  | 36.5 µM |  |  | 48.2% | 17.2 µM |  | 21.5 µM |  |  |  |  | 29.2 µM |  |  |  |  | Activity (Mus musculus [21]): 7.31; Activity (Mus musculus [22]): 6.12 g; Activity (Mus musculus [23]): 1.61 g; Activity (Mus musculus [24]): 0.15 g; Activity (Mus musculus [25]): 0.25 g |
